ChEMBL document CHEMBL4229550, “An antimycobacterial pleuromutilin analogue effective against dormant bacilli” (Bioorg Med Chem, 2018)
≈ marks a conversion by molar mass, not a printed value. Calls of active or inactive are those of the source. The rule behind the calls is not given here.

Experiments:
[1] = test system: Staphylococcus aureus; experiment: Antibacterial activity against Staphylococcus aureus incubated for 24 hrs under aerobic condition by MABA; type: functional; conditions: read-out: MIC100
How it was run: (§1)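 Resazurin was then added from a 0.08% stock for 1 h. MIC100 was the lowest concentration where the dye stayed blue (pink means growth). Absorbance was also read at 570 and 600 nm.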

[2] = test system: Mycolicibacterium smegmatis; experiment: Antibacterial activity against Mycobacterium smegmatis; type: functional
[3] = test system: Mycobacterium tuberculosis; experiment: Antibacterial activity against replicating Mycobacterium tuberculosis H37Rv incubated for 15 days under aerobic condition by MABA; type: functional; conditions: 360 h, read-out: MIC100
How it was run: (§2)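 Mtb H37Rv grown in 7H9/OADC at 37 °C with shaking to OD600 0.5. The 0.5-OD culture is exposed aerobically to serial dilutions for 15 days at 37 °C. Resazurin (0.02% stock) is then added for 4 h at 37 °C with shaking.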

[4] = Selectivity index, ratio of IC50 for African green monkey Vero cells to MIC100 for replicating Mycobacterium tuberculosis H37Rv by MABA; type: toxicity; conditions: read-out: Selectivity Index
How it was run: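 Vero cells are cultured in EMEM with 10% FBS and exposed for 72 h to 0.78–200 µg/mL. Medium is switched to phenol-red-free EMEM, MTT is added, and formazan is read at 570 nm to give IC50. The selectivity index is Vero IC50 divided by the MABA MIC.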

[5] = test system: Escherichia coli; experiment: Inhibition of protein translation/transcription in Escherichia coli S30 cell extract at 0.1 ug/ml using circular DNA with pBESTluc after 60 mins by luciferase reporter gene assay; type: functional
How it was run: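 Coupled transcription/translation used E. coli S30 extract, amino acid mix and premix, with the pBESTluc template carrying firefly luciferase under the tac promoter. Compounds were added in DMSO and reactions were started with DNA. Incubation was 60 min at 37 °C, stopped on ice, and luciferase was read after adding assay substrate.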

[6] = Half life in Sprague-Dawley rat liver microsomes at 500 ng/ml preincubated for 5 mins followed by NADPH addition by C-MS/MS analysis; type: ADME, microsome
[7] = test system: Mycobacterium tuberculosis; experiment: Bactericidal activity against replicating Mycobacterium tuberculosis H37Rv incubated for 15 days under aerobic condition by MABA; type: functional; conditions: 360 h; how it was run: as §2
[8] = test system: Mycolicibacterium smegmatis; experiment: Antibacterial activity against Mycobacterium smegmatis ATCC 607 incubated for 48 hrs under aerobic condition by MABA; type: functional; conditions: ATCC 607, 48 h, read-out: MIC100
How it was run: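 Mid-log culture at OD 0.5 was incubated with serial dilutions aerobically at 37 °C for 48 h. Resazurin was then added from a 0.08% stock for 1 h. MIC100 was the lowest concentration that stayed blue; absorbance was also read at 570/600 nm.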

[9] = test system: Mycolicibacterium smegmatis; experiment: Bactericidal activity against Mycobacterium smegmatis ATCC 607 incubated for 48 hrs under aerobic condition by MABA; type: functional; conditions: ATCC 607, 48 h
[10] = test system: Staphylococcus aureus; experiment: Bactericidal activity against Staphylococcus aureus incubated for 24 hrs under aerobic condition by MABA; type: functional
[11] = test system: Staphylococcus aureus; experiment: Antibacterial activity against Staphylococcus aureus ATCC 25923 incubated for 24 hrs under aerobic condition by MABA; type: functional; conditions: ATCC 25923, 24 h, read-out: MIC100
How it was run: (§3)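 Mid-log cultures at OD 0.5 were exposed to serial dilutions under aerobic conditions at 37 °C for 24 h. Resazurin was then added from a 0.08% stock for 1 h. MIC100 was the lowest concentration where the dye stayed blue (pink means growth). Absorbance was also read at 570 and 600 nm.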

[12] = test system: Staphylococcus aureus; experiment: Bactericidal activity against Staphylococcus aureus ATCC 25923 incubated for 24 hrs under aerobic condition by MABA; type: functional; conditions: ATCC 25923, 24 h
[13] = test system: Staphylococcus aureus; experiment: Antibacterial activity against Staphylococcus aureus BAA 2094 incubated for 24 hrs under aerobic condition by MABA; type: functional; conditions: BAA 2094, 24 h, read-out: MIC100; how it was run: as §1
[14] = test system: Staphylococcus aureus; experiment: Bactericidal activity against Staphylococcus aureus BAA 2094 incubated for 24 hrs under aerobic condition by MABA; type: functional; conditions: BAA 2094, 24 h
[15] = test system: Staphylococcus aureus; experiment: Antibacterial activity against Staphylococcus aureus BAA 1683 incubated for 24 hrs under aerobic condition by MABA; type: functional; conditions: BAA 1683, 24 h, read-out: MIC100; how it was run: as §3
[16] = test system: Staphylococcus aureus; experiment: Bactericidal activity against Staphylococcus aureus BAA 1683 incubated for 24 hrs under aerobic condition by MABA; type: functional; conditions: BAA 1683, 24 h
[17] = test system: Staphylococcus aureus; experiment: Antibacterial activity against Staphylococcus aureus BAA 44 incubated for 24 hrs under aerobic condition by MABA; type: functional; conditions: BAA 44, 24 h, read-out: MIC100; how it was run: as §3
[18] = test system: Staphylococcus aureus; experiment: Bactericidal activity against Staphylococcus aureus BAA 44 incubated for 24 hrs under aerobic condition by MABA; type: functional; conditions: BAA 44, 24 h
[19] = test system: Enterococcus faecalis; experiment: Antibacterial activity against Enterococcus faecalis ATCC 349 incubated for 24 hrs under aerobic condition by MABA; type: functional; conditions: ATCC 349, 24 h, read-out: MIC100; how it was run: as §3
[20] = test system: Enterococcus faecalis; experiment: Bactericidal activity against Enterococcus faecalis ATCC 349 incubated for 24 hrs under aerobic condition by MABA; type: functional; conditions: ATCC 349, 24 h
[21] = test system: Enterococcus faecalis; experiment: Antibacterial activity against Enterococcus faecalis ATCC 19433 incubated for 24 hrs under aerobic condition by MABA; type: functional; conditions: ATCC 19433, 24 h, read-out: MIC100; how it was run: as §3
[22] = test system: Enterococcus faecalis; experiment: Bactericidal activity against Enterococcus faecalis ATCC 19433 incubated for 24 hrs under aerobic condition by MABA; type: functional; conditions: ATCC 19433, 24 h
[23] = test system: Clostridioides difficile; experiment: Bactericidal activity against Clostridium difficile ATCC 700057 incubated for 24 hrs […] by MABA; type: functional; conditions: ATCC 700057, 24 h
[24] = test system: Streptococcus pneumoniae; experiment: Antibacterial activity against Streptococcus pneumoniae ATCC 6301 incubated for 24 hrs under aerobic condition by MABA; type: functional; conditions: ATCC 6301, 24 h, read-out: MIC100; how it was run: as §3
[25] = test system: Streptococcus pneumoniae; experiment: Bactericidal activity against Streptococcus pneumoniae ATCC 6301 incubated for 24 hrs under aerobic condition by MABA; type: functional; conditions: ATCC 6301, 24 h
[26] = test system: Klebsiella pneumoniae; experiment: Antibacterial activity against Klebsiella pneumoniae ATCC 12019 incubated for 24 hrs under aerobic condition by MABA; type: functional; conditions: ATCC 12019, 24 h, read-out: MIC100; how it was run: as §3
[27] = test system: Klebsiella pneumoniae; experiment: Bactericidal activity against Klebsiella pneumoniae ATCC 12019 incubated for 24 hrs under aerobic condition by MABA; type: functional; conditions: ATCC 12019, 24 h
[28] = test system: Acinetobacter baumannii; experiment: Antibacterial activity against Acinetobacter baumannii ATCC 19606 incubated for 24 hrs under aerobic condition by MABA; type: functional; conditions: ATCC 19606 = CIP 70.34 = JCM 6841, 24 h, read-out: MIC100; how it was run: as §3
[29] = test system: Acinetobacter baumannii; experiment: Bactericidal activity against Acinetobacter baumannii ATCC 19606 incubated for 24 hrs under aerobic condition by MABA; type: functional; conditions: ATCC 19606 = CIP 70.34 = JCM 6841, 24 h
[30] = test system: Escherichia coli; experiment: Antibacterial activity against Escherichia coli ATCC 10798 incubated for 24 hrs under aerobic condition by MABA; type: functional; conditions: ATCC 10798, 24 h, read-out: MIC100; how it was run: as §3
[31] = test system: Escherichia coli; experiment: Bactericidal activity against Escherichia coli ATCC 10798 incubated for 24 hrs under aerobic condition by MABA; type: functional; conditions: ATCC 10798, 24 h
[32] = test system: Streptococcus salivarius; experiment: Antibacterial activity against Streptococcus salivarius […] incubated for 24 hrs under aerobic condition by MABA; type: functional; conditions: read-out: MIC100; how it was run: as §1
[33] = test system: Streptococcus salivarius; experiment: Bactericidal activity against Streptococcus salivarius ATCC 6301 incubated for 24 hrs under aerobic condition by MABA; type: functional; conditions: ATCC 6301, 24 h
[34] = test system: Bacillus subtilis; experiment: Antibacterial activity against Bacillus subtilis ATCC 6051 incubated for 24 hrs under aerobic condition by MABA; type: functional; conditions: ATCC 6051, 24 h, read-out: MIC100; how it was run: as §3
[35] = test system: Bacillus subtilis; experiment: Bactericidal activity against Bacillus subtilis ATCC 6051 incubated for 24 hrs under aerobic condition by MABA; type: functional; conditions: ATCC 6051, 24 h

Q: Which results are given for `C=C[C@]1(C)C[C@@H](OC(=O)CSC(C)(C)CNC(=O)[C@H](N)C(C)C)[C@]2(C)[C@H](C)CC[C@]3(CCC(=O)[C@H]32)[C@@H](C)[C@@H]1O` [VALNEMULIN]?
A: MIC [1]: 0.4 µg/mL (≈ 0.708 µM); MIC [2]: 8 to 16 µg/mL (≈ 14.2 to 28.3 µM); MIC [3]: 3.13 µg/mL (≈ 5.54 µM); selectivity ratio [4]: 4.79; inhibition [5]: Active; t1/2 [6]: 10 min; MBC [7]: 6.25 µg/mL (≈ 11.1 µM); MIC [8]: 12.5 µg/mL (≈ 22.1 µM); MBC [9]: 25 µg/mL (≈ 44.3 µM); MBC [10]: 0.8 µg/mL (≈ 1.42 µM); MIC [11]: > 25 µg/mL; MBC [12]: > 25 µg/mL; MIC [13]: > 25 µg/mL; MBC [14]: > 25 µg/mL; MIC [15]: > 25 µg/mL; MBC [16]: > 25 µg/mL; MIC [17]: > 25 µg/mL; MBC [18]: > 25 µg/mL; MIC [19]: > 25 µg/mL; MBC [20]: > 25 µg/mL; MIC [21]: 6.25 µg/mL (≈ 11.1 µM); MBC [22]: 12.5 µg/mL (≈ 22.1 µM); MBC [23]: 1.56 µg/mL (≈ 2.76 µM); MIC [24]: 12.5 µg/mL (≈ 22.1 µM); MBC [25]: > 25 µg/mL; MIC [26]: 12.5 µg/mL (≈ 22.1 µM); MBC [27]: 25 µg/mL (≈ 44.3 µM); MIC [28]: 4.69 µg/mL (≈ 8.3 µM); MBC [29]: 6.25 µg/mL (≈ 11.1 µM); MIC [30]: 12.5 µg/mL (≈ 22.1 µM); MBC [31]: > 25 µg/mL; MIC [32]: 0.4 µg/mL (≈ 0.708 µM); MBC [33]: > 25 µg/mL; MIC [34]: 12.5 µg/mL (≈ 22.1 µM); MBC [35]: 25 µg/mL (≈ 44.3 µM)
